The values below come from ChEMBL document CHEMBL2380293, “Design, synthesis, and biological evaluation of novel histone deacetylase 1 inhibitors through click chemistry” (Bioorg Med Chem Lett, 2013).

The source made the active and inactive calls. The calls are words filed in the database; no cut-off is given here.

The first assay deals with HT-1080. Nature of the assay: Growth inhibition of human HT1080 cells by MTT assay. In kind it is functional. In outline:
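MTT cell growth read-out, with SAHA as the positive control. GI50 values are means of three experiments. 10 μM was the concentration tested for scoring absence of activity.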
Background: Tetrazolium assays rely on reduction of a dye to a coloured formazan, in cell work by metabolically active cells.
The molecule `O=C(CCCCCCC(=O)Nc1ccccc1)NO` [VORINOSTAT] yielded a GI50 of 4870 nM.

A further assay addresses T1, Histone deacetylase 7 (Homo sapiens) (UniProt Q8WUI4).
T1 sequence (whole entry): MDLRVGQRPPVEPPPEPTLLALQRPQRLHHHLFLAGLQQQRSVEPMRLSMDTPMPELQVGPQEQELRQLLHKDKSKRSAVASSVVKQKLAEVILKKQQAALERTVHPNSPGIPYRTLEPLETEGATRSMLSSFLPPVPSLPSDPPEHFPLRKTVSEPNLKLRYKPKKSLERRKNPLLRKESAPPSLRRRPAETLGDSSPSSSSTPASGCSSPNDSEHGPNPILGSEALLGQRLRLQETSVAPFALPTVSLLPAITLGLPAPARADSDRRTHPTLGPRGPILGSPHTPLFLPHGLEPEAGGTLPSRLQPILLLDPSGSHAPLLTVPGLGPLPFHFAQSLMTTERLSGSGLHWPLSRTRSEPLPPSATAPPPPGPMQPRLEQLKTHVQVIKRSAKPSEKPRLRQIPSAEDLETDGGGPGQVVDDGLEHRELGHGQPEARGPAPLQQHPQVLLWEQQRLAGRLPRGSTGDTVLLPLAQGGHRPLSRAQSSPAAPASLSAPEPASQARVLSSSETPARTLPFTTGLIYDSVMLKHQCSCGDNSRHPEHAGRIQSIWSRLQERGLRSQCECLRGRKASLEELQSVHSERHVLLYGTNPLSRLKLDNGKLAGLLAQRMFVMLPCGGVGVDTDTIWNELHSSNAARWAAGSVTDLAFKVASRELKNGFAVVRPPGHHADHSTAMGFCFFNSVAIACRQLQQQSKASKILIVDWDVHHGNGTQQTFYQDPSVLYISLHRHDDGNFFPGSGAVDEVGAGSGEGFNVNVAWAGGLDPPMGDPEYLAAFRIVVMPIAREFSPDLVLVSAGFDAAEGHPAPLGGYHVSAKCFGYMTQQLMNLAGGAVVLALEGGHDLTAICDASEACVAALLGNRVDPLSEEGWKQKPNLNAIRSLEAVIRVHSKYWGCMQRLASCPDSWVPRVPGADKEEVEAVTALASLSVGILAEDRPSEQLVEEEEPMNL
Kind of assay: Inhibition of human recombinant HDAC7 at 10 uM incubated for 10 mins prior to substrate addition measured after 60 mins by spectrophotometric analysis. A digest of the protocol:
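Enzyme IC50 values are means of three experiments, with SAHA run as the positive control. Absence of activity was judged at 10 μM.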
In the case of `O=C(CCCCc1cn(Cc2ccccc2)nn1)NO`, the inhibition result is “inactive”.

In the case of `Cc1ccc(Cn2cc(CCCCC(=O)NO)nn2)cc1`, the inhibition result is “inactive”.

As to `O=C(CCCCc1cn(Cc2ccc(F)cc2F)nn1)NO`, the inhibition entry was “inactive”.

Take `O=C(CCCCc1cn(Cc2ccc(Cl)cc2)nn1)NO`: the inhibition entry was “inactive”.

As to `O=C(CCCCc1cn(Cc2ccccc2F)nn1)NO`, the inhibition result was “inactive”.

`Cc1ccccc1Cn1cc(CCCCC(=O)NO)nn1`: the inhibition result was “inactive”.

Take `O=C(CCCCc1cn(Cc2ccc3c(c2)OCO3)nn1)NO`: the inhibition result is “inactive”.

`O=C(CCCCc1cn(Cc2ccc(C(F)(F)F)cc2)nn1)NO`: the inhibition result is “inactive”.

`COc1ccc(Cn2cc(CCCCC(=O)NO)nn2)cc1`: the inhibition result was “inactive”.

Regarding `O=C(CCCCc1cn(Cc2ccccc2Cn2cc(CCCCC(=O)NO)nn2)nn1)NO`, the inhibition entry is “inactive”.

`O=C(CCCCc1cn(Cc2ccccn2)nn1)NO`: the inhibition entry was “inactive”.

Regarding `O=C(CCCCc1cn(Cc2ccc(F)cc2)nn1)NO`, the inhibition entry is “inactive”.

Take `N#Cc1ccc(Cn2cc(CCCCC(=O)NO)nn2)cc1`: the inhibition entry is “inactive”.

For the next assay, the target named is Histone deacetylase 1 (Homo sapiens, UniProt Q13547). Nature of the assay: Inhibition of human recombinant HDAC1 incubated for 10 mins prior to substrate addition measured after 60 mins by spectrophotometric analysis.
Chain of Histone deacetylase 1 (Q13547 whole entry): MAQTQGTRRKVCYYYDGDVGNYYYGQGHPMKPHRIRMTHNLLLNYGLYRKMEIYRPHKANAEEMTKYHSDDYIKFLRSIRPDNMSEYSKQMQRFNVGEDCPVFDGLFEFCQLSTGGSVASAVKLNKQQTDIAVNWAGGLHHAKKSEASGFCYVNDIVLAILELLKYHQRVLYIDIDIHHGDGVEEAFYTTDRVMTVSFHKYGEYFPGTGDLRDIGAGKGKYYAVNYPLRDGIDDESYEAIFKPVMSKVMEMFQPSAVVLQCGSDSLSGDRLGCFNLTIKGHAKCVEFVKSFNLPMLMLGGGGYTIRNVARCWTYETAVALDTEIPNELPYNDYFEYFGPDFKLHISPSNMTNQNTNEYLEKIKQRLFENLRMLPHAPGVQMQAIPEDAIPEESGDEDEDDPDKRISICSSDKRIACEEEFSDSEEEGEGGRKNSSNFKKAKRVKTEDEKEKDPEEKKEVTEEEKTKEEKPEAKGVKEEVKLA
As to `O=C(CCCCc1cn(Cc2ccccc2)nn1)NO`, the IC50 is 1680 nM.

As for `Cc1ccc(Cn2cc(CCCCC(=O)NO)nn2)cc1`, the IC50 is 440 nM.

`O=C(CCCCc1cn(Cc2ccc(F)cc2F)nn1)NO`: the IC50 is 1220 nM.

As to `O=C(CCCCc1cn(Cc2ccc(Cl)cc2)nn1)NO`, the IC50 came out at 2210 nM.

As for `O=C(CCCCc1cn(Cc2ccccc2F)nn1)NO`, the IC50 was determined as 1360 nM.

For the molecule `Cc1ccccc1Cn1cc(CCCCC(=O)NO)nn1`, the IC50 was 1050 nM.

On to `O=C(CCCCc1cn(Cc2ccc3c(c2)OCO3)nn1)NO`, for which the IC50 was determined as 1900 nM.

For the molecule `O=C(CCCCc1cn(Cc2ccc(C(F)(F)F)cc2)nn1)NO`, the IC50 amounted to 440 nM.

Consider `COc1ccc(Cn2cc(CCCCC(=O)NO)nn2)cc1`, for which the IC50 was determined as 1850 nM.

As to `O=C(CCCCc1cn(Cc2ccccc2Cn2cc(CCCCC(=O)NO)nn2)nn1)NO`, the IC50 worked out at 807 nM.

For the molecule `O=C(CCCCc1cn(Cc2ccccn2)nn1)NO`, the IC50 is 2570 nM.

Take `O=C(CCCCc1cn(Cc2ccc(F)cc2)nn1)NO`: the IC50 turned out to be 645 nM.

Consider `N#Cc1ccc(Cn2cc(CCCCC(=O)NO)nn2)cc1`, for which the IC50 came to 701 nM.

By GI50 is commonly meant the concentration giving 50% growth inhibition. A lower GI50 goes with greater sensitivity of the cells. Usually IC50 stands for the concentration that inhibits the measured activity by half.
